Reference: ChEMBL document CHEMBL2069278, “Novel substituted benzothiophene and thienothiophene carboxanilides and quinolones: synthesis, photochemical synthesis, DNA-binding properties, antitumor evaluation and 3D-derived QSAR analysis” (J Med Chem, 2012)
pIC50: −log10 of the molar value. Calls of active or inactive are those of the source. The calls are words filed in the database; no cut-off is given here.

How the values were obtained:
HCT-116 [1] = test: Induction of cell cycle arrest in human HCT116 cells assessed as accumulation at G1 phase after 24 to 48 hrs by propidium iodide based flow cytometry; format: functional
Method in brief: (§1)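 HCT116 cells (2 × 10^5 per well) treated after 24 h with 1 or 5 μM for 24 and 48 h; floating and attached cells pooled, fixed in 70% ethanol, stained with 50 μg/mL propidium iodide plus RNase A; 20 000 events by flow cytometry; phase percentages from DNA histograms; duplicate, repeated at least twice.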

Nucleic Acid [2] = test: Binding affinity to calf thymus DNA assessed as change in melting temperature at drug/base pair ratio of 0.5 by UV-visible spectrophotometric analysis; format: nucleic-acid assay; settings: Bos taurus
Method in brief: (§2)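 Melting: 20 μM CT-DNA or poly(dAdT)2 alone or with compound (drug/base pair ratio 0.01−0.5) in BPE buffer (6 mM Na2HPO4, 2 mM NaH2PO4, 1 mM EDTA, pH 7.1); A260 read each minute from 20 to 100 °C at 1 °C/min; Tm from midpoint of hyperchromic transition (first-derivative plots); ΔTm = Tm[drug+DNA] − Tm[DNA alone].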

HCT-116 [3] = test: Induction of cell cycle arrest in human HCT116 cells assessed as accumulation at G2/M phase at 1 to 5 uM by propidium iodide based flow cytometry; format: functional; settings: TDE = time-dependent effect; method in brief: as §1
HCT-116 [4] = test: Induction of cell cycle arrest in human HCT116 cells assessed as accumulation at G1 phase at 5 uM after 24 to 48 hrs by propidium iodide based flow cytometry; format: functional; method in brief: as §1
Nucleic Acid [5] = test: Binding affinity to calf thymus DNA assessed as DNA intercalation at 50 uM by circular dichroism spectra analysis; format: nucleic-acid assay; settings: Bos taurus
Method in brief: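 CD: 50 μM compound with 200 μM CT-DNA in BPE buffer, alone or plus 10 or 100 mM NaCl; spectra 480–230 nm, 10 mm quartz cell, 20 °C; compound without DNA as control for intrinsic CD.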

MOLT-4 = test: Cytotoxicity against human MOLT4 cells after 72 hrs by MTT assay; format: functional, cell-based; settings: MOLT-4, 72 h
Method in brief: (§3)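 Cells seeded on day 0 at 1 × 10^4 to 3 × 10^4 cells/mL (adherent lines in DMEM, MOLT-4 in suspension in RPMI, 10% FBS, 37 °C, 5% CO2); 10-fold dilutions 10−8–10−4 M for 72 h; MTT, OD 570 nm; percentage growth versus time-zero and control; IC50 by linear regression; quadruplicate, at least two experiments.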

NCI-H460 = test: Cytotoxicity against human H460 cells after 72 hrs by MTT assay; format: functional, cell-based; settings: NCI-H460, 72 h; method in brief: as §3
HCT-116 [6] = test: Cytotoxicity against human HCT116 cells after 72 hrs by MTT assay; format: functional, cell-based; settings: HCT-116, 72 h; method in brief: as §3
HCT-116 [7] = test: Induction of cell cycle arrest in human HCT116 cells assessed as accumulation at G1 phase at 1 to 5 uM by propidium iodide based flow cytometry; format: functional; settings: TDE = time-dependent effect; method in brief: as §1
Nucleic Acid [8] = test: Binding affinity to AT rich site of Pvu2 DNA by densitometric analysis; format: nucleic-acid assay
Method in brief: (§4)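 265 bp EcoRI/PvuII pBluescript fragment, 3′-end labeled with α-[32P]dATP by Klenow. Compounds at increasing concentrations pre-equilibrated with DNA 15 min at 37 °C, then DNase I (final 0.002 unit/mL) in 20 mM NaCl, 2 mM MgCl2, 2 mM MnCl2, pH 7.3, 4 min digestion; products resolved on denaturing 8% polyacrylamide/8 M urea gel, G-track for base positions.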

Nucleic Acid [9] = test: Binding affinity to radiolabeled Pvu2 DNA after 15 mins by Dnase1 footprinting assay; format: nucleic-acid assay; method in brief: as §4
[10] = molecular target: T1, DNA topoisomerase 1 (Homo sapiens) (UniProt P11387); test: Inhibition of human topoisomerase 1-mediated supercoiled pUC19 plasmid DNA relaxation at 10 uM incubated for 45 mins followed by enzyme addition measured after 30 mins by agarose gel electrophoresis
T1 sequence (whole entry): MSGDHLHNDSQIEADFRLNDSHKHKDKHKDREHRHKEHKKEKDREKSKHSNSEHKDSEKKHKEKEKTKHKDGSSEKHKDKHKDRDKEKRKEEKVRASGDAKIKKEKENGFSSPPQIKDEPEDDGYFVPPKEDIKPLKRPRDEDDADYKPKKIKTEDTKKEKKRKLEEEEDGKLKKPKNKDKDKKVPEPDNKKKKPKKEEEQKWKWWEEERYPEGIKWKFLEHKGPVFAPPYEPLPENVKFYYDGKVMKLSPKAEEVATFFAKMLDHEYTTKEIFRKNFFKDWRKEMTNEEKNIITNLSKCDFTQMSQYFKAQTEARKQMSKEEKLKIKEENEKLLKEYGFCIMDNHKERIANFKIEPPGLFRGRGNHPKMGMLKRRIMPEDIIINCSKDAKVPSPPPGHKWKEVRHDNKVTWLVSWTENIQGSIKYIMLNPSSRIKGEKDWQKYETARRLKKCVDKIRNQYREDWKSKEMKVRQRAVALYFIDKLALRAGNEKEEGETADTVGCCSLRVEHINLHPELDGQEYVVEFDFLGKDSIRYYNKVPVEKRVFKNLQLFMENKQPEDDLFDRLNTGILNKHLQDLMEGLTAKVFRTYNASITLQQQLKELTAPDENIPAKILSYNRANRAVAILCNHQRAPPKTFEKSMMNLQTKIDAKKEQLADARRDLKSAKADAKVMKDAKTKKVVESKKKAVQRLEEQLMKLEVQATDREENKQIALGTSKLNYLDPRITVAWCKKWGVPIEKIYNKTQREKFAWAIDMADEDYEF
Method in brief: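 Graded compound concentrations preincubated with supercoiled pUC19, then 4 units human topoisomerase I, 37 °C for 45 min in relaxation buffer; stopped with 0.25% SDS and 250 μg/mL proteinase K, 30 min at 50 °C; 1% agarose gel without ethidium bromide, 2 h at 120 V in TBE, then stained with ethidium bromide.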

Nucleic Acid [11] = test: Binding affinity to calf thymus DNA assessed as change in melting temperature at drug/base pair ratio of 0.25 by UV-visible spectrophotometric analysis; format: nucleic-acid assay; settings: Bos taurus; method in brief: as §2
[12] = molecular target: DNA topoisomerase 2-alpha (Homo sapiens) (UniProt P11388); test: Inhibition of human topoisomerase 2-mediated DNA cleavage at 50 uM incubated for 45 mins followed by enzyme addition measured after 30 mins by agarose gel electrophoresis
Chain of DNA topoisomerase 2-alpha (Homo sapiens) (P11388 whole entry): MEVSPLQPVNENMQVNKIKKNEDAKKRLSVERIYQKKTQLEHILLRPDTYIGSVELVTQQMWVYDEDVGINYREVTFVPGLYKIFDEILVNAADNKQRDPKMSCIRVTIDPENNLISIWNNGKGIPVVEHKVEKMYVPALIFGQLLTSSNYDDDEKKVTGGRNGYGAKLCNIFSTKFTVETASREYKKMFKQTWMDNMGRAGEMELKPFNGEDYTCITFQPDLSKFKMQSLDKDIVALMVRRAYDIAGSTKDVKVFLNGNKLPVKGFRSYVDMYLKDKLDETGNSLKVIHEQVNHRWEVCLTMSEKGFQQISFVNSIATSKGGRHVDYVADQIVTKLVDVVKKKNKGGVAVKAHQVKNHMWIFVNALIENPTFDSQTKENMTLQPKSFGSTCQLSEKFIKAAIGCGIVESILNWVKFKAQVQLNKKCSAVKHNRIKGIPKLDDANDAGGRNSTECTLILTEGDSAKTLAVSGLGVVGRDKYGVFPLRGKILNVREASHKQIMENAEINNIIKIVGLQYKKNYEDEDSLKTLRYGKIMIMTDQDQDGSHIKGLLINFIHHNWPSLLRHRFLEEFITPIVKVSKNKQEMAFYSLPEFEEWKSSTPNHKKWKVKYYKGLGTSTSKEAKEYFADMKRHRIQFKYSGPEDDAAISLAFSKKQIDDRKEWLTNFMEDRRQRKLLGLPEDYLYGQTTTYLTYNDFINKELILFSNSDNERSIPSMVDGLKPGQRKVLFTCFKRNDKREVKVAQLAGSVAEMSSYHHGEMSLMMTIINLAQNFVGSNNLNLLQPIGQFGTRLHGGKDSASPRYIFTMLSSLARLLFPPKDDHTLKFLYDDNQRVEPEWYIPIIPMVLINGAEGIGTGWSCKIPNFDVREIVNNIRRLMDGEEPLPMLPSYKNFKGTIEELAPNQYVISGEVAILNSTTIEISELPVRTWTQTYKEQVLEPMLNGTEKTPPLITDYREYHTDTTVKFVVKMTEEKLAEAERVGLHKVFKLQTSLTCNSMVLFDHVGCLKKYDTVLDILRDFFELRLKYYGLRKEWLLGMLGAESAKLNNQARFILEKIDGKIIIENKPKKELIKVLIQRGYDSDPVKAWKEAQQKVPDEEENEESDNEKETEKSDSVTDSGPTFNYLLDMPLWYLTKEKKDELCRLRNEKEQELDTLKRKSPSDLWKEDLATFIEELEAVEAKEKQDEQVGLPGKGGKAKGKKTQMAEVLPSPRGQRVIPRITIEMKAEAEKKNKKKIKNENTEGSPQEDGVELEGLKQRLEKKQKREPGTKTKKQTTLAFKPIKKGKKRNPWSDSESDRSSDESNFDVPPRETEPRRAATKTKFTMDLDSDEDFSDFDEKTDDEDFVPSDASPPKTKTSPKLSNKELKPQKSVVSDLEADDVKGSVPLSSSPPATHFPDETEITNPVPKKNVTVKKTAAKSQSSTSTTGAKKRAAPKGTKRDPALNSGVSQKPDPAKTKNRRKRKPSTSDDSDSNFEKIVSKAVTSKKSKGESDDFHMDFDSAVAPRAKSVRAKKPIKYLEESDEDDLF
Method in brief: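 Compounds (50 μM) incubated with 350 ng supercoiled pUC19 before topoisomerase II addition; gel quantified for percentage poisoning normalized to etoposide at the same concentration.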

MCF7 = test: Cytotoxicity against human MCF7 cells after 72 hrs by MTT assay; format: functional, cell-based; settings: MCF7, 72 h; method in brief: as §3
SW-620 = test: Cytotoxicity against human SW620 cells after 72 hrs by MTT assay; format: functional, cell-based; settings: SW-620, 72 h; method in brief: as §3
HCT-116 [13] = test: Induction of cell cycle arrest in human HCT116 cells assessed as accumulation at G2/M phase after 24 to 48 hrs by propidium iodide based flow cytometry; format: functional; method in brief: as §1
Nucleic Acid [14] = test: Binding affinity to Poly (dAdT)2 DNA assessed as DNA intercalation at 20 uM by circular dichroism spectra analysis; format: nucleic-acid assay
Method in brief: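 CD: compound titrated against poly(dAdT)2, or poly(dAdT)2 titrated with compound from 1 to 200 μM, in BPE buffer (pH 7.1); spectra from 480 to 230 nm in 10 mm quartz cell at 20 °C; peak position and intensity followed.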

Nucleic Acid [15] = test: Binding affinity to Poly (dAdT)2 DNA assessed as change in melting temperature at drug/base pair ratio of 0.05 by UV-visible spectrophotometric analysis; format: nucleic-acid assay; method in brief: as §2
[16] = molecular target: T1, DNA topoisomerase 1 (Homo sapiens); test: Inhibition of human topoisomerase 1-mediated DNA cleavage at 10 uM incubated for 45 mins followed by enzyme addition measured after 30 mins by agarose gel electrophoresis
Method in brief: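 Topo I cleavage run like the relaxation assay (pUC19, 4 units human topoisomerase I, 37 °C, 45 min; SDS/proteinase K stop), but samples run on 1% agarose gel containing ethidium bromide; camptothecin 20 μM as poisoning control.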

Nucleic Acid [17] = test: Binding affinity to Poly (dAdT)2 DNA assessed as change in melting temperature at drug/base pair ratio of 0.025 by UV-visible spectrophotometric analysis; format: nucleic-acid assay; method in brief: as §2
Nucleic Acid [18] = test: Binding affinity to Poly (dAdT)2 DNA assessed as change in melting temperature at drug/base pair ratio of 0.25 by UV-visible spectrophotometric analysis; format: nucleic-acid assay; method in brief: as §2
Nucleic Acid [19] = test: Binding affinity to calf thymus DNA assessed as change in melting temperature at drug/base pair ratio of 0.01 by UV-visible spectrophotometric analysis; format: nucleic-acid assay; settings: Bos taurus; method in brief: as §2
Nucleic Acid [20] = test: Binding affinity to Poly (dAdT)2 DNA assessed as change in melting temperature at drug/base pair ratio of 0.1 by UV-visible spectrophotometric analysis; format: nucleic-acid assay; method in brief: as §2
Nucleic Acid [21] = test: Binding affinity to Poly (dAdT)2 DNA assessed as change in melting temperature at drug/base pair ratio of 0.01 by UV-visible spectrophotometric analysis; format: nucleic-acid assay; method in brief: as §2
Nucleic Acid [22] = test: Binding affinity to calf thymus DNA assessed as change in melting temperature at drug/base pair ratio of 0.025 by UV-visible spectrophotometric analysis; format: nucleic-acid assay; settings: Bos taurus; method in brief: as §2
Nucleic Acid [23] = test: Binding affinity to calf thymus DNA assessed as change in melting temperature at drug/base pair ratio of 0.1 by UV-visible spectrophotometric analysis; format: nucleic-acid assay; settings: Bos taurus; method in brief: as §2

Row | Compound | Activity (HCT-116 [1]) | ΔTm (Nucleic Acid [2]) [°C] | Activity (HCT-116 [3]) | Activity (Nucleic Acid [5]) | pIC50 (MOLT-4) | pIC50 (NCI-H460) | pIC50 (HCT-116 [6]) | Activity (HCT-116 [7]) | Activity (Nucleic Acid [8]) | Activity (Nucleic Acid [9]) | inhibition [10] | ΔTm (Nucleic Acid [11]) [°C] | inhibition [12] | pIC50 (MCF7) | pIC50 (SW-620) | Activity (HCT-116 [13]) | other results
1 | O=C(Nc1ccc(C2=NCCN2)cc1)c1sc2ccccc2c1Cl | Dose-dependent effect | 6.8 | tde | inactive | 5.68 | 6.00 | 5.74 | tde | inactive | Active | Active | 5 | Active | 5.80 | 5.92 | Dose-dependent effect | Activity (HCT-116 [4]): Active
2 | O=C(Nc1ccc(C2=NCCN2)cc1)c1sc2cc(C3=NCCN3)ccc2c1Cl | Dose-dependent effect | 28.4 | tde | Active | 5.72 | 5.59 | 5.77 | tde | Active | Active | Active | 23.9 | Active | 5.82 | 5.85 | Dose-dependent effect | Activity (Nucleic Acid [14]): Active; ΔTm (Nucleic Acid [15]): 5.9 °C; inhibition [16]: Active; ΔTm (Nucleic Acid [17]): 2 °C; ΔTm (Nucleic Acid [18]): 27.4 °C; ΔTm (Nucleic Acid [19]): 1 °C; ΔTm (Nucleic Acid [20]): 18.6 °C; ΔTm (Nucleic Acid [21]): 1 °C; ΔTm (Nucleic Acid [22]): 2 °C; ΔTm (Nucleic Acid [23]): 7.9 °C
